Source: PubChem (several laboratories)
GPR7 antag: human neuropeptides B/W receptor 1 antagonism. AID 1861. P48145. inhibition, % at 4.4 µM. GPR7-expressing cells, fluorescence antagonist assay. actives 1.1% (n = 290,000); in the data active means inhibition above about 16%, passing the limit was not always enough;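 further: cells stimulated with the agonist NPW; 0% = agonist with vehicle and 100% = vehicle without agonist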
Target sequence (P48145 whole entry, looked up): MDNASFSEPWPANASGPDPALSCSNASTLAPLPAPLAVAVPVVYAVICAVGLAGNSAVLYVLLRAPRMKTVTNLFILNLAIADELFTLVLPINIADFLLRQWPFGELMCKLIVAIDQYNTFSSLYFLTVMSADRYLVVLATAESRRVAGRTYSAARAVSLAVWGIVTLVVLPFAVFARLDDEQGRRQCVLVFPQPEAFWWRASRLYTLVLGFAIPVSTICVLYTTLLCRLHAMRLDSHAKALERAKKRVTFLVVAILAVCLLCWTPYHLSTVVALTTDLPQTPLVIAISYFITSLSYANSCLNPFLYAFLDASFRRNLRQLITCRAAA
NS3 helicase inh: HCV NS3 helicase inhibition; inhibition, % at 10.9 µM; NS3 helicase DNA unwinding, Cy5 molecular beacon fluorescence; AID 1800; actives 0.56% (n = 290,000);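 active means inhibition above the mean of all tested compounds plus 3 SD, set per campaign, cut at about 35% in these data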;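 further: 0% = DMSO wells and 100% = thioflavine S control wells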
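System: NS3 helicase fragment of HCV / Schedule: 1 h at 25 °C / Control set: DMSO alone as 0% and 110 µM thioflavine S as 100% / Reagent: Cy5/quencher beacon DNA duplex and ATP to start / Technique: Cy5 fluorescence / Replication: singlicate / Evaluation: % inhibition of end-to-start signal ratio versus controls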
DNA FID counter-1: displaces DNA intercalator in HCV helicase counter-screen; actives 0.17% (n = 290,000); DNA fluorescent intercalator displacement, fluorescence; inhibition, % at 7.9 µM;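 further: 0% = vehicle and 100% = reference compound; higher means more ethidium bromide displaced from hairpin DNA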
HCV core dimer: blocks dimerization of HCV core protein. actives 0.33% (n = 300,000). AID 1899. TR-FRET GST/Flag-core106 dimerization, 1536-well. inhibition, % at 5 µM;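 active means inhibition above the mean of all tested compounds plus 3 SD, set per screening campaign, cut at about 45% in these data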
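Material: GST/Flag-tagged HCV core106 proteins. Incubation: 4 h, 22.5 °C incubation. Read-out basis: inhibition (%) from 671 over 617 nm ratio. Measured by: TR-FRET, excitation 340 nm, emission 617 and 671 nm.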
p-CIP stab down: lowers stability of the mouse p/CIP coactivator protein; Q05BA5; F442A p/CIP-EGFP cells, EGFP fluorescence, 16 h; decrease of EGFP signal, % at 10 µM; actives 0.01% (n = 290,000); AID 1984;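 active means EGFP signal decrease of at least 30% at 10 µM or well 3 SD below plate mean, unless failing retest; inactive means the rest, including hits failing retest or dose response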
NS3 hel confirm: HCV NS3 helicase inhibition, confirmation assay; shares compounds with NS3 helicase inh; NS3 helicase DNA unwinding, Cy5 molecular beacon fluorescence; inhibition, % at 10.9 µM; actives 31% (n = 1,600); AID 1943;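 active means inhibition above the mean of all tested compounds plus 3 SD, cutoff set per campaign, cut at about 36% in these data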
DNA FID counter-2: counter-screen for HCV NS3 helicase inhibitors: DNA intercalator displacement | DNA fluorescent intercalator displacement, fluorescence | shares compounds with NS3 helicase inh | inhibition, % at 7.9 µM | actives 4% (n = 1,600);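 further: 0% = vehicle and 100% = reference compound; higher means more displacement of ethidium bromide from the DNA hairpin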
DNA FID DR: DNA intercalator displacement in dose response | fluorescent intercalator displacement from DNA, fluorescence | 120 tested, under 10 active | IC50, µM | shares compounds with NS3 helicase inh; call rule not given here
The depositor's hits bear a star; · = not tested or not shown. A selection: hits, their analogues and other compounds. The true share with any hit is near 1.9%. Unless noted, no stated cut-off is given here; in the data, active means inhibition above about 37%; inactive means the rest.

SMILES	GPR7 antag	NS3 helicase inh	DNA FID counter-1	HCV core dimer	p-CIP stab down	NS3 hel confirm	DNA FID counter-2	others
O=C(/C=C/c1ccccc1Cl)c1ccccc(=O)c1O	-4.3	44.1*	-18.2	6.9	-2.1	77.8*	32.6	DNA FID DR=>79.4
O=S(=O)(Cc1noc(-c2ccc(Cl)cc2)n1)Cc1ccco1	-6.8	52.1*	-16.9	-0.3	3.1	-11.1	0.3
COc1ccc(CCN2C(=O)CC(Nc3ccc(N4CCOCC4)cc3)C2=O)cc1OC (configuration not stated)	-1.0	45.8*	-36.7	-0.7	-10.6	2.2	-17.7
CC(=O)Nc1cccc(NC(=O)Cc2cccs2)c1	-15.4	0.5	-3.3	23.1	-0.4	·	·
Cc1ccc(C)c(NC(=O)c2cc(C)nc3ccccc23)c1	-3.4	54.8*	-25.8	-5.2	-18.3	-2.0	0.2
CCCCn1c(NC(=O)c2ccccc2Cl)c(C#N)c2nc3ccccc3nc21	9.2	46.7*	-16.0	21.9	-21.8	68.7*	-0.5
Cc1ccc(OCc2n[nH]c(=S)n2-c2ccc(Br)cc2)cc1	1.9	37.4*	-34.4	4.5	-14.5	-0.2	-22.1
O=C(CN1CCC(C(=O)O)CC1)Nc1ccccc1Oc1ccccc1	3.9	37.1*	-8.7	-2.7	-0.3	-13.0	-18.4
O=C(c1ccccc1)N1CCN(C(=O)c2nn3c(C(F)(F)F)cc(-c4ccco4)nc3c2Br)CC1	-16.1	47.3*	-24.6	68.4*	-25.2	-22.8	-42.6
Cc1cc(/C=N/NC(=O)C(O)(c2ccccc2)c2ccccc2)c(C)n1-c1ccc(C(=O)O)cc1	6.4	38.5*	-20.6	9.9	12.1	31.0	-23.8
Cc1ccc(C)c(N2CCN(C(=O)CSc3ccsc3[N+](=O)[O-])CC2)c1	-3.5	8.1	3.3	55.6*	-10.4	·	·
O=C(COC(=O)CCc1c[nH]c2ccccc12)Nc1cc([N+](=O)[O-])ccc1Cl	2.0	8.7	6.5	6.6	5.5	·	·
O=C(O)c1cc2cc(Oc3ccccc3)ccc2[nH]1	-6.1	17.4	-4.9	12.2	-0.8	·	·
Cc1ccc(-n2nc3ccc(N)cc3n2)cc1	-6.4	25.4	4.4	5.3	-4.3	·	·
Cc1ccc(C)c(N2CCN(C(=O)c3ccc4nc(-c5ccco5)c(-c5ccco5)nc4c3)CC2)c1	-16.2	36.8*	-37.1	37.0	6.6	76.2*	-20.3	DNA FID DR=>79.4
CN1CCN(CC(=O)N(C)c2nc(-c3ccccc3)cs2)CC1	4.4	49.3*	16.3	-11.5	0.3	-2.0	21.8
Cc1ccc(CNC(=O)C2CCC(=O)N(CCc3ccc(Cl)cc3)C2)cc1 (configuration not stated)	-3.1	-12.1	-40.4	3.7	2.2	·	·
O=S(=O)(Nc1ccc(Br)cn1)c1ccc(Cl)s1	-3.7	4.5	-8.8	4.0	-5.6	·	·
O=C(CN1C(=O)c2ccccc2S1(=O)=O)NCc1cccs1	-12.5	17.3	-12.6	-18.8	-13.7	·	·
CNc1ccc(Br)cc(C(=O)/C=C/c2ccc(OC)cc2)c1=O	1.5	32.7	-16.7	18.2	-6.9	·	·
Oc1ccc(-c2csc(Nc3cccc4ccccc34)n2)cc1O	0.7	42.2*	7.6	-11.4	-6.4	-20.6	12.0
O=C1c2cccc3c([N+](=O)[O-])ccc(c23)C(=O)N1c1ccccn1	22.6	5.0	8.2	-5.5	-203.1	·	·
O=CNCCCc1nc2ccccc2n1CCc1ccccc1	9.3	-1.6	-10.1	·	-0.7	·	·
COC(=O)c1ccc(NC(=O)Nc2ccc(F)cc2F)cc1	12.3	8.6	-0.8	-6.1	-7.6	·	·
Cc1cc(=O)oc2cc(NC(=O)C(CCCN=C(N)N)NC(=O)OCc3ccccc3)ccc12 (configuration not stated)	8.8	-49.1	41.3*	·	-13.8	·	·
SMILES	GPR7 antag	NS3 helicase inh	DNA FID counter-1	HCV core dimer	p-CIP stab down	NS3 hel confirm	DNA FID counter-2	others
CCOC(=O)c1cn(-c2c(C)n(C)n(-c3ccccc3)c2=O)c2c(F)c(F)c(F)cc2c1=O	8.6	-9.4	-9.2	2.0	-1.7	·	·
Cc1cc([N+](=O)[O-])ccc1NC(=O)CCC(=O)N1CCCCC1	-8.1	-3.9	0.3	5.2	-5.0	·	·
O=C(Nc1ncc(Br)s1)C(Cc1ccccc1)n1cccc1 (configuration not stated)	-11.3	43.8*	-9.2	6.5	0.7	-17.2	12.5
CC(=O)Nc1ccc(S(=O)(=O)NCCCN2CCN(Cc3ccccc3)CC2)cc1Cl	-3.3	4.0	7.3	-1.7	-7.9	·	·
Cc1c(C(=O)O)cccc1-c1ccc(/C=N/Nc2ccc(Br)cc2)o1	0.9	43.9*	-27.9	-5.8	-2.1	37.6*	1.6
COCCn1c(=S)[nH]c2ccc(N(C)C)cc2c1=O	-4.8	39.0*	-1.6	-9.6	-14.6	-8.7	6.3
CCN1CCN(c2oc(COc3ccc(Cl)cc3)nc2C#N)CC1	0.4	-13.0	-2.2	5.2	3.0	·	·
CC(C)NC(=O)c1ccc(COCC(F)(F)C(F)F)cc1	1.9	-1.3	1.5	0.4	6.0	·	·
COc1ccc(CCN(C)C2CCCN(C(=O)Cn3cnnn3)C2)cc1OC (configuration not stated)	-5.2	12.2	5.0	-4.3	-8.4	·	·
COc1cc(S(=O)(=O)N2CCC(O)(c3cccc(C(F)(F)F)c3)CC2)ccc1-n1cnnn1	-0.8	-2.5	-0.6	4.1	-2.0	·	·
Cc1ccc(/C=C2\Oc3cc(OCC(=O)NN)ccc3C2=O)o1	-8.8	39.5*	-31.0	·	-7.5	-1.1	-3.5
CSc1ccc(CNC(=O)Cn2nc(C)c3c(C)n(-c4ccc(C)cc4)nc3c2=O)cc1	-3.8	9.9	-6.2	-7.5	-8.4	·	·
O=C(O)c1ccc(N/N=C/c2ccc(-c3cc(Cl)ccc3Cl)o2)cc1	5.1	40.4*	-21.1	13.5	-12.3	62.5*	14.2
CCOc1ccc2[nH]c(=O)c(CN(Cc3nnnn3Cc3ccco3)C3CCCCC3)cc2c1	-9.5	64.7*	-21.4	23.1	-17.1	-10.7	-22.9
COc1ccc(C)cc1NC(=O)CN1C(=O)COc2ccc(S(=O)(=O)N3CCCCC3)cc21	-9.4	-9.0	-42.7	8.5	4.7	·	·
O=C1CSC(=S)N1/N=C/C=C/c1ccccc1	7.1	38.6*	-40.5	53.2*	-11.4	7.5	10.1
COc1ccnc(Oc2ccc(F)cc2)c1C(=O)N/C=N/OCc1ccc(F)cc1Cl	-8.2	0.4	-1.8	10.5	-3.4	·	·
O=C1OC(c2ccco2)=N/C1=C\c1ccc(-c2cccc(C(F)(F)F)c2)o1	3.7	36.8*	-30.2	16.9	-6.5	47.2*	-4.5	DNA FID DR=>79.4
COC(=O)CCC(=O)N1CCCC(N2CCN(c3cccc(C(F)(F)F)c3)CC2)C1 (configuration not stated)	-16.6	3.3	-22.9	-33.4	0.4	·	·
CCOC(=O)CC(NC(=O)Cn1nnc(-c2ccccc2F)n1)c1ccc(OC)cc1 (configuration not stated)	3.5	-4.9	-15.7	-4.2	-3.3	·	·
CCC(C)(C)C(=O)Nc1ncc(S(=O)(=O)c2ccc([N+](=O)[O-])cc2)s1	25.4	-4.0	4.3	8.5	-1.5	·	·
Oc1ccc(/C=N/Nc2ccnc3cc(Cl)ccc23)c(O)c1O	-10.5	40.2*	-18.8	-16.4	-3.3	6.7	44.9*
